Converted amounts (≈) assume the structure as drawn.
Columns and labels:
Streptococcus pneumoniae [1] = assay: Minimum inhibitory concentration against Streptococcus pneumoniae ATCC 6303 Ery-S; assay type: functional
Method in brief: (§1)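 MICs were determined by agar dilution following National Committee for Clinical Laboratory Standards recommendations. Values are in µg/mL.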

[2] = Minimum inhibitory concentration against Streptococcus pneumoniae 5737 MLSB; assay type: functional; method in brief: as §1
[3] = Minimum inhibitory concentration against Streptococcus pyogenes EES 61 Ery-S; assay type: functional; method in brief: as §1
Staphylococcus aureus [4] = assay: Minimum inhibitory concentration against Staphylococcus aureus A 5177 MLSB-i; assay type: functional; method in brief: as §1
Streptococcus pneumoniae [5] = assay: Minimum inhibitory concentration against Streptococcus pneumoniae 5649 efflux; assay type: functional; method in brief: as §1
Staphylococcus aureus [6] = assay: Minimum inhibitory concentration against Staphylococcus aureus ATCC 6538PEry-S; assay type: functional; settings: ATCC 6538P; method in brief: as §1
Staphylococcus aureus [7] = assay: Minimum inhibitory concentration against Staphylococcus aureus A 5278 MLSB-c; assay type: functional; method in brief: as §1
[8] = Minimum inhibitory concentration against Streptococcus pyogenes 930MLSB; assay type: functional; method in brief: as §1
[9] = Minimum inhibitory concentration against Haemophilus influenzae DILL Amp-R; assay type: functional; method in brief: as §1
[10] = Minimum inhibitory concentration against Streptococcus pyogenes PIU2548 efflux; assay type: functional; method in brief: as §1
Mus musculus [11] = organism: Mus musculus; assay: Mouse protection tests for effective dose against Streptococcus pneumoniae 6303 ((erythromycin susceptible strain)) infected mice; assay type: functional
Mus musculus [12] = organism: Mus musculus; assay: Mouse protection tests for effective dose against Staphylococcus aureus 10649 ((erythromycin susceptible strain)) infected mice; assay type: functional
Streptococcus pneumoniae [13] = assay: Minimum inhibitory concentration against Streptococcus pneumoniae 6303 (erythromycin susceptible strain); assay type: functional; method in brief: as §1
Staphylococcus aureus [14] = assay: Minimum inhibitory concentration against Staphylococcus aureus 10649 (erythromycin susceptible strain); assay type: functional; method in brief: as §1
Streptococcus pneumoniae [15] = assay: Cell free inhibiting activity against MLSB-resistant strain Streptococcus pneumoniae 1813 (methylated ribosomes for transcription/translation assay)
Streptococcus pneumoniae [16] = assay: Cell free inhibiting activity against erythromycin-susceptible strain Streptococcus pneumoniae 5635 (Wild type ribosomes for transcription/translation assay); assay type: functional
Method in brief: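 Cell-free coupled transcription/translation assay using bacterial ribosome S-30 extracts. Wild-type ribosomes were isolated from the erythromycin-susceptible strain S. pneumoniae 5635. Inhibition is reported as IC50 (µM).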

Row | Compound | MIC (Streptococcus pneumoniae [1]) [µg/mL] | MIC [2] [µg/mL] | MIC [3] [µg/mL] | MIC (Staphylococcus aureus [4]) [µg/mL] | MIC (Streptococcus pneumoniae [5]) [µg/mL] | MIC (Staphylococcus aureus [6]) [µg/mL] | MIC (Staphylococcus aureus [7]) [µg/mL] | MIC [8] [µg/mL] | MIC [9] [µg/mL] | MIC [10] [µg/mL] | ED50 (Mus musculus [11]) [mg/kg] | ED50 (Mus musculus [12]) [mg/kg] | MIC (Streptococcus pneumoniae [13]) [µg/mL] | MIC (Staphylococcus aureus [14]) [µg/mL] | IC50 (Streptococcus pneumoniae [15]) [µM] | IC50 (Streptococcus pneumoniae [16]) [µM]
1 | CC[C@H]1OC(=O)[C@H](C)C(=O)[C@H](C)[C@@H](O[C@@H]2O[C@H](C)C[C@H](N(C)C)[C@H]2O)[C@](C)(OC/C=C/c2ccc3[nH]cnc3c2)C[C@@H](C)C(=O)[C@H](C)[C@H]2NC(=O)O[C@@]21C | 0.03 (≈ 0.0397 µM) | 8 (≈ 10.6 µM) | 0.03 (≈ 0.0397 µM) | 0.1 (≈ 0.132 µM) | 4 (≈ 5.3 µM) | 0.1 (≈ 0.132 µM) | > 100 | 4 (≈ 5.3 µM) | 4 (≈ 5.3 µM) | 2 (≈ 2.65 µM) |  |  |  |  |  | 
2 | CC[C@H]1OC(=O)[C@H](C)C(=O)[C@H](C)[C@@H](O[C@@H]2O[C@H](C)C[C@H](N(C)C)[C@H]2O)[C@](C)(OC/C=C/c2cnc3ccncc3c2)C[C@@H](C)C(=O)[C@H](C)[C@H]2NC(=O)O[C@@]21C | 0.008 (≈ 0.0104 µM) | 0.25 (≈ 0.326 µM) | 0.015 (≈ 0.0196 µM) | 0.05 (≈ 0.0652 µM) | 0.5 (≈ 0.652 µM) | 0.05 (≈ 0.0652 µM) | > 100 | 4 (≈ 5.22 µM) | 2 (≈ 2.61 µM) | 0.5 (≈ 0.652 µM) | > 50 | 12.5 | 0.008 (≈ 0.0104 µM) | 0.05 (≈ 0.0652 µM) |  | 
3 | CC[C@H]1OC(=O)[C@H](C)C(=O)[C@H](C)[C@@H](O[C@@H]2O[C@H](C)C[C@H](N(C)C)[C@H]2O)[C@](C)(OC/C=C/c2cnc3nccnc3c2)C[C@@H](C)C(=O)[C@H](C)[C@H]2NC(=O)O[C@@]21C | 0.015 (≈ 0.0195 µM) | 1 (≈ 1.3 µM) | 0.015 (≈ 0.0195 µM) | 0.2 (≈ 0.26 µM) | 2 (≈ 2.6 µM) | 0.2 (≈ 0.26 µM) | > 100 | 4 (≈ 5.21 µM) | 4 (≈ 5.21 µM) | 2 (≈ 2.6 µM) |  |  |  |  |  | 
4 | CC[C@H]1OC(=O)[C@H](C)C(=O)[C@H](C)[C@@H](O[C@@H]2O[C@H](C)C[C@H](N(C)C)[C@H]2O)[C@](C)(OC/C=C/c2cnc3ccsc3c2)C[C@@H](C)C(=O)[C@H](C)[C@H]2NC(=O)O[C@@]21C | 0.004 (≈ 0.00518 µM) | 0.5 (≈ 0.648 µM) | 0.008 (≈ 0.0104 µM) | 0.05 (≈ 0.0648 µM) | 0.25 (≈ 0.324 µM) | 0.05 (≈ 0.0648 µM) | > 100 | 1 (≈ 1.3 µM) | 2 (≈ 2.59 µM) | 0.25 (≈ 0.324 µM) |  | > 50 | 0.004 (≈ 0.00518 µM) | 0.05 (≈ 0.0648 µM) | 150 | 0.07
5 | CC[C@H]1OC(=O)[C@H](C)C(=O)[C@H](C)[C@@H](O[C@@H]2O[C@H](C)C[C@H](N(C)C)[C@H]2O)[C@](C)(OC/C=C/c2ccc(OC)cc2)C[C@@H](C)C(=O)[C@H](C)[C@@H](O)[C@]1(C)O | 1 (≈ 1.39 µM) | 128 (≈ 178 µM) | 0.25 (≈ 0.347 µM) | 1.56 (≈ 2.17 µM) | 2 (≈ 2.78 µM) | 1.56 (≈ 2.17 µM) | > 100 | 64 (≈ 88.9 µM) | 128 (≈ 178 µM) | 2 (≈ 2.78 µM) |  |  |  |  |  | 
6 | CC[C@H]1OC(=O)[C@H](C)C(=O)[C@H](C)[C@@H](O[C@@H]2O[C@H](C)C[C@H](N(C)C)[C@H]2O)[C@](C)(OC/C=C/c2cnc3ccccc3c2)C[C@@H](C)C(=O)[C@H](C)[C@@H](O)[C@]1(C)O | 0.03 (≈ 0.0405 µM) | 16 (≈ 21.6 µM) | 0.2 (≈ 0.27 µM) | 0.2 (≈ 0.27 µM) | 0.25 (≈ 0.337 µM) | 0.2 (≈ 0.27 µM) | > 100 | 100 (≈ 135 µM) | 16 (≈ 21.6 µM) | 0.1 (≈ 0.135 µM) | > 40 | 27.2 | 0.03 (≈ 0.0405 µM) | 0.2 (≈ 0.27 µM) |  | 
7 | CC[C@H]1OC(=O)[C@H](C)C(=O)[C@H](C)[C@@H](O[C@@H]2O[C@H](C)C[C@H](N(C)C)[C@H]2O)[C@](C)(OC/C=C/c2ccccc2)C[C@@H](C)C(=O)[C@H](C)[C@H]2NC(=O)O[C@@]21C | 0.03 (≈ 0.042 µM) | 64 (≈ 89.5 µM) | 0.03 (≈ 0.042 µM) | 0.1 (≈ 0.14 µM) | 0.25 (≈ 0.35 µM) | 0.1 (≈ 0.14 µM) | > 100 | 64 (≈ 89.5 µM) | 4 (≈ 5.6 µM) | 0.25 (≈ 0.35 µM) | > 40 | 30.2 | 0.03 (≈ 0.042 µM) | 0.1 (≈ 0.14 µM) |  | 
8 | CC[C@H]1OC(=O)[C@H](C)C(=O)[C@H](C)[C@@H](O[C@@H]2O[C@H](C)C[C@H](N(C)C)[C@H]2O)[C@](C)(OCCNCCc2ccccc2)C[C@@H](C)C(=O)[C@H](C)[C@H]2NC(=O)O[C@@]21C | 0.03 (≈ 0.0402 µM) | > 128 | 0.03 (≈ 0.0402 µM) | 0.1 (≈ 0.134 µM) | 2 (≈ 2.68 µM) | 0.2 (≈ 0.268 µM) | > 100 | > 128 | 4 (≈ 5.36 µM) | 2 (≈ 2.68 µM) |  |  |  |  |  | 
9 | CC[C@H]1OC(=O)[C@H](C)C(=O)[C@H](C)[C@@H](O[C@@H]2O[C@H](C)C[C@H](N(C)C)[C@H]2O)[C@](C)(OC)C[C@@H](C)C(=O)[C@H](C)[C@H]2N(CCCCn3cnc(-c4cccnc4)c3)C(=O)O[C@]12C [TELITHROMYCIN] |  |  |  |  |  |  |  |  |  |  | 34.1 | 12.5 | 0.004 (≈ 0.00493 µM) | 0.1 (≈ 0.123 µM) |  | 

Source: ChEMBL document CHEMBL1134286, “Novel erythromycin derivatives with aryl groups tethered to the C-6 position are potent protein synthesis inhibitors and active against multidrug-resistant respiratory pathogens” (J Med Chem, 2001)
